Laboratory results reported in ChEMBL document CHEMBL1124002, “Antiallergy agents. 1. Substituted 1,8-naphthyridin-2(1H)-ones as inhibitors of SRS-A release” (J Med Chem, 1988).

Legend:
Assay type in all cases: functional
Cavia porcellus [1] = test: Percent inhibition of bronchospasm in vivo at a dose of 25 mg/kg in guinea pig; conditions: Bronchiole
Procedure, shortened: (§1)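 Guinea pigs were sensitized with ovalbumin and used 3-4 weeks later. They were fasted and anesthetized with dialurethane ip. Compounds were given orally 2 h before challenge. Propranolol 1 mg/kg, indomethacin 5 mg/kg and mepyramine 2 mg/kg were given iv 15 min before a 0.5 min aerosol of 0.5% ovalbumin through the tracheal cannula. The rise in inflation pressure measured bronchoconstriction. Results are % inhibition, 4-5 animals per group.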

Cavia porcellus [2] = organism: Cavia porcellus; test: Percent inhibition of SRS-A release in vitro at a dose of 10 uM in guinea pig
Procedure, shortened: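 Male Hartley guinea pigs were sensitized with ovalbumin (5 mg ip + 5 mg sc on day 1, 5 mg ip on day 4). About 400 mg chopped lung was preincubated with compound for 12 min at 37 °C in Tyrode's with 10 mM cysteine, then challenged with 20 μg/mL ovalbumin (final) for 0.25 h. SRS-A in ethanol-extracted supernatant was bioassayed on mepyramine-treated ileum against a rat SRS-A standard. Results are % inhibition versus vehicle, from 3-4 lungs.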

Cavia porcellus [3] = test: Percent inhibition of bronchospasm in vivo at a dose of 12.5 mg/kg in guinea pig; conditions: Bronchiole; procedure, shortened: as §1

SMILES | inhibition in vivo at 25 mg/kg (Cavia porcellus [1]) [%] | inhibition at 10 µM (Cavia porcellus [2]) [%] | inhibition in vivo at 12.5 mg/kg (Cavia porcellus [3]) [%]
CCCCc1c(OC(C)=O)c2cccnc2n(-c2ccc(OC)cc2)c1=O | 32 | 64 | 
CCCCOc1ccc(-n2c(=O)c(CCCC)c(O)c3cccnc32)cc1 |  | 17 | 
CCCCc1c(O)c2cccnc2n(-c2ccc3c(c2)CCC3)c1=O | 1 | 55 | 
C=CCc1c(OC(C)=O)c2cccnc2n(-c2ccc(OC)cc2)c1=O | 42 | 52 | 
CCCCCCn1c(=O)c(CCCC)c(O)c2cccnc21 | 15 | 63 | 
CCCCc1c(O)c2cccnc2n(-c2ccc(OCc3ccccc3)cc2)c1=O | 0 | 50 | 
CC(C)=CCc1c(O)c2nccnc2n(-c2ccccc2)c1=O | 10 | 69 | 
CC(=O)Oc1c(CCC2CCCCN2C)c(=O)n(-c2ccccc2)c2ncccc12 (stereo not given) |  | 19 | 
CCCCc1c(O)c2cc3ccccc3nc2n(-c2ccccc2)c1=O |  | 0 | 
CC(C)=CCc1c(O)c2cccnc2n(-c2ccccc2)c1=O |  | 45 | 
CCCCc1c(O)c2cccnc2n(-c2ccc(OC)cc2)c1=O | 51 | 87 | 
CCCCc1c(OC(C)=O)c2cccnc2n(-c2cccc(SC)c2)c1=O | 27 | 57 | 
CCCCc1c(OCC(O)CO)c2cccnc2n(-c2ccccc2)c1=O (stereo not given) |  | 0 | 
O=c1c(CCCCc2ccccc2)c(O)c2cccnc2n1-c1ccccc1 |  | 9 | 
CCCCc1c(O)c2cccnc2n(-c2ccc(OC)c(OC)c2)c1=O | 0 | 57 | 
CCCCc1ccc(-n2c(=O)c(CCCC)c(O)c3cccnc32)cc1 | 13 | 50 | 
CCCCc1c(O)c2ccc(C)nc2n(-c2ccccc2)c1=O |  | 21 | 
CCCCc1c(OC(C)=O)c2cccnc2n(-c2ccc(F)cc2)c1=O |  | 77 | 34
CCCCc1c(O)c2cccnc2n(-c2ccc(O)c(C(=O)O)c2)c1=O |  | 0 | 
C=CCc1c(OC(C)=O)c2cccnc2n(-c2cccc(OC)c2)c1=O |  | 84 | 32
CCCCc1c(OCCCO)c2cccnc2n(-c2ccccc2)c1=O |  | 7 | 
O=c1cc(O)c2cccnc2n1-c1ccccc1 |  | 0 | 

SMILES | inhibition in vivo at 25 mg/kg (Cavia porcellus [1]) [%] | inhibition at 10 µM (Cavia porcellus [2]) [%] | inhibition in vivo at 12.5 mg/kg (Cavia porcellus [3]) [%]
O=c1c(CC2CCCCC2)c(O)c2cccnc2n1-c1ccccc1 |  | 30 | 
CCCCc1c(O)c2cc3c(nc2n(-c2ccccc2)c1=O)CCC3 |  | 22 | 
CCCCc1c(OCC2COC(C)(C)O2)c2cccnc2n(-c2ccccc2)c1=O (stereo not given) |  | 0 | 
C=CCc1c(OC(C)=O)c2cccnc2n(-c2ccccc2OC)c1=O |  | 35 | 
C=CCOc1c(CCCC)c(=O)n(-c2ccccc2)c2ncccc12 |  | 0 | 
CCCCc1c(O)c2cccnc2n(Cc2ccccc2)c1=O |  | 0 | 
CC1(CCc2c(O)c3cccnc3n(-c3ccccc3)c2=O)OCCO1 | 0 | 52 | 
CCCCc1c(O)c2cccnc2n(-c2ccc(O)cc2)c1=O |  | 44 | 
O=c1c(-c2ccccc2)c(O)c2cccnc2n1-c1ccccc1 |  | 48 | 
CCCCc1c(OCCOCC)c2cccnc2n(-c2ccccc2)c1=O |  | 0 | 
CCCCc1c(OCCN(C)C)c2cccnc2n(-c2ccccc2)c1=O | 84 | 0 | 13
CC(=O)CCc1c(O)c2cccnc2n(-c2ccccc2)c1=O |  | 36 | 
Cc1c(O)c2cccnc2n(-c2ccccc2)c1=O | 33 | 52 | 
CCCCc1c(OC(C)=O)c2cccnc2n(-c2ccc([S+](C)[O-])cc2)c1=O (stereo not given) |  | 11 | 
CCCCc1c(O)c2cccnc2n(CCN(C)C)c1=O |  | 0 | 
CCCCc1c(OCCCN(C)C)c2cccnc2n(-c2ccccc2)c1=O | 13 | 0 | 
CCCCc1c(O)c2cccnc2n(-c2cccc(SC)c2)c1=O | 55 | 62 | 
O=c1c(-c2ccccn2)c(O)c2cccnc2n1-c1ccccc1 |  | 84 | 42
CCCCc1c(O)c2cccnc2n(-c2ccccc2C)c1=O | 9 | 55 | 
CCCCc1c(O)c2cccnc2n(-c2ccc(F)cc2F)c1=O |  | 27 | 
CCCCc1c(O)c2cnccc2n(-c2ccccc2)c1=O |  | 0 | 
CCCCc1c(O)nc2ncccc2c1O |  | 15 | 

SMILES | inhibition in vivo at 25 mg/kg (Cavia porcellus [1]) [%] | inhibition at 10 µM (Cavia porcellus [2]) [%] | inhibition in vivo at 12.5 mg/kg (Cavia porcellus [3]) [%]
CCCCc1c(O)c2cccnc2n(-c2ccc(F)cc2)c1=O |  | 95 | 0
CCCCc1c(O)c2c(n(-c3ccccc3)c1=O)NCCC2 | 17 | 51 | 
CCCCc1c(O)c2cccnc2n(-c2cccc(Cl)c2C)c1=O |  | 5 | 
CCCCc1c(OC(C)=O)c2cccnc2n(-c2ccc(OC(C)=O)c(C(=O)O)c2)c1=O |  | 17 | 
CCCCc1c(O)c2cc(O)cnc2n(-c2ccccc2)c1=O | 0 | 69 | 
CCCCc1c(O)c2cccnc2n(-c2ccc(SC)cc2)c1=O | 8 | 86 | 
CCCCc1c(O)c2cccnc2n(-c2c(C)cccc2C)c1=O |  | 0 | 
CCCCc1c(O)c2cccnc2n(-c2ccc(C(C)=O)cc2)c1=O |  | 37 | 
CCCCc1c(O)c2cc(OC)cnc2n(-c2ccccc2)c1=O |  | 3 | 
CCCCc1c(O)c2cccnc2n(-c2ccc(C(C)O)cc2)c1=O (stereo not given) |  | 48 | 
CCCCc1c(OC(C)=O)c2cccnc2n(-c2cccc([S+](C)[O-])c2)c1=O (stereo not given) |  | 28 | 
CCCCc1c(O)c2cc3c(nc2n(-c2ccccc2)c1=O)CCCC3 |  | 38 | 
C=CCc1c(O)c2cccnc2n(-c2cccc(OC)c2)c1=O | 46 | 56 | 
CCCCc1c(OC(C)=O)c2cccnc2n(-c2cccc(S(C)(=O)=O)c2)c1=O |  | 20 | 
CCCCc1c(O)c2cncnc2n(-c2ccccc2)c1=O |  | 9 | 
CCCCCc1c(O)c2cccnc2n(-c2ccccc2)c1=O | 42 | 49 | 
CCCCc1c(OC(C)=O)c2cccnc2n(-c2ccc(S(C)(=O)=O)cc2)c1=O |  | 26 | 
CCCCc1c(O)c2ncccc2n(-c2ccccc2)c1=O |  | 43 | 
CCCCc1c(OCCO)c2cccnc2n(-c2ccccc2)c1=O | 64 | 86 | 
O=c1c(CCc2ccccn2)c(O)c2cccnc2n1-c1ccccc1 |  | 58 | 5
CCCCc1c(O)c2nccnc2n(-c2ccccc2)c1=O | 36 | 75 | 
C#CCOc1c(CC#C)c(=O)n(-c2ccccc2)c2ncccc12 |  | 62 | 0

SMILES | inhibition in vivo at 25 mg/kg (Cavia porcellus [1]) [%] | inhibition at 10 µM (Cavia porcellus [2]) [%] | inhibition in vivo at 12.5 mg/kg (Cavia porcellus [3]) [%]
CCCCc1c(O)c2cccnc2n(-c2ccccc2SC)c1=O |  | 32 | 
CCc1c(O)c2cccnc2n(-c2ccccc2)c1=O |  | 74 | 44
CCCCc1c(O)c2cccnc2n(-c2ccc(Oc3ccccc3)cc2)c1=O | 0 | 54 | 
CCCCc1c(OC(C)=O)c2cccnc2n(-c2ccc(SC)cc2)c1=O |  | 38 | 
C=CCc1c(OC(C)=O)c2cc(OC)cnc2n(-c2ccccc2)c1=O |  | 0 | 
CCCCc1c(O)c2cccnc2n(-c2cc(OC)c(OC)c(OC)c2)c1=O |  | 22 | 
C=CCc1c(O)c2cccnc2n(-c2cccc(C(F)(F)F)c2)c1=O | 0 | 50 | 
C=CCc1c(O)c2cccnc2n(-c2ccc(OC)cc2)c1=O |  | 3 | 
CC(O)CCc1c(O)c2cccnc2n(-c2ccccc2)c1=O (stereo not given) | 32 | 53 | 
CCCCc1c(O)c2ccncc2n(-c2ccccc2)c1=O |  | 0 | 
CCCCc1c(O)c2ccccc2n(-c2ccncc2)c1=O |  | 31 | 
CCCCc1c(OCC)c2cccnc2n(-c2ccccc2)c1=O |  | 0 | 
CCCCc1c(O)c2cccnc2n(-c2cccnc2)c1=O |  | 33 | 
C#CCOc1c(CCCC)c(=O)n(-c2ccccc2)c2ncccc12 |  | 0 | 
C=CCCCCCCCc1c(OC(C)=O)c2cccnc2n(-c2ccccc2)c1=O |  | 15 | 
CCCCc1c(O)c2cc(Br)cnc2n(-c2ccccc2)c1=O | 5 | 73 | 
O=c1c(C2CCCCC2)c(O)c2cccnc2n1-c1ccccc1 | 45 | 66 | 
C=CCc1c(OC(C)=O)c2cccnc2n(-c2cccc(C(F)(F)F)c2)c1=O |  | 65 | 
CCCCc1c(O)c2cccnc2n(-c2ccc(O)c(C(=O)OCC)c2)c1=O |  | 65 | 0
CCCCCCCCc1c(O)c2cccnc2n(-c2ccccc2)c1=O | 0 | 51 | 
CCCCc1c(=O)c2cccnc2n2c1oc1ccccc12 |  | 14 | 
